Published values of several laboratories.
Target: Casein kinase II subunit alpha (CSNK2A1, Homo sapiens, UniProt P68400)

Compound	effect on	action	technique	concentration	endpoint	value
CN1CCC2(CC1)NC(=O)c1c(c3ccc(Cl)c(Cl)c3n1C)C2C#N (racemic)	thermal stability	–	DSF	10 µM	ΔTm	2.5 °C
C[C@@H]1CN(c2cc(-c3nn(C)c4ccc(OC5(C)CC5)cc34)ncn2)C[C@H](C)O1	cell-free assay	–	competition with immobilised ligand	1 µM	remaining binding	76%
COc1cc(Cl)c(C(=O)N[C@@H](CN[C@H]2CC[C@@H](N)CC2)Cc2ccc(C#N)cc2)cc1-c1ccc(CN[C@H](C)c2ccc(C)cc2)o1	enzyme activity	inhibitor	–	1 µM	remaining activity	104%
Cn1c2c(Cl)c(Cl)ccc2c2cc[nH]c(=O)c21	thermal stability	–	DSF	10 µM	ΔTm	1.3 °C
Nc1ncnc2occ(-c3ccc(NC(=O)Nc4cc(C(F)(F)F)ccc4F)cc3)c12	enzyme activity	inhibitor	–	20 µM	remaining activity	63%
CN(C)C(=O)Cn1cc(-c2nc([C@@](C)(c3ccc(-c4cnc(N)nc4)cc3)C3CC3)no2)cn1	cell-free assay	–	competition with immobilised ligand	1 µM	remaining binding	88%
COc1cc2ncnc(Nc3ccc(Oc4ccccc4)c(C)c3C)c2cc1OC	enzyme activity	inhibitor	–	1 µM	inhibition	5%
Cc1ccc(NC(=O)c2ccc(C)c(C(F)(F)F)c2)cc1C#Cc1nn(C2CCC(O)CC2)c2ncnc(N)c12 (stereo not drawn)	cell-free assay	inhibitor	–	10 µM	remaining signal	105%
O=C1Nc2ccc(Cl)cc2C1=Cc1cc(Cl)c(O)c(Cl)c1	cell-free assay	–	–	0.5 µM	remaining signal	26.5%
Cc1ccc(Nc2nccc(N(C)c3ccc4c(C)n(C)nc4c3)n2)cc1S(N)(=O)=O	enzyme activity	inhibitor	–	0.3 µM	inhibition	-9%
O=C(Nc1cnc(Oc2ccc(F)cc2)nc1)N1CCc2ncccc2[C@@H]1c1ccc(F)cc1	cell-free assay	–	competition with immobilised ligand	1 µM	remaining binding	93%
O=C1NC(=O)c2cc(Nc3ccc(F)cc3)c(Nc3ccc(F)cc3)cc21	cell-free assay	inhibitor	–	0.5 µM	remaining signal	95.7%
Cn1c2c(c3ccc(Cl)c(Cl)c31)C(C#N)C1(CCOCC1)NC2=O (stereo not drawn)	thermal stability	–	DSF	10 µM	ΔTm	2.1 °C
Cc1sc(C(=O)NC2COC2)cc1-n1cc(NC(=O)Nc2c(F)cccc2Cl)cn1	enzyme activity	inhibitor	–	10 µM	remaining activity	97%
COc1cc(Nc2cnc(C#N)c(O[C@H](C)CN(C)C)n2)ncc1-c1cnn(C)c1	enzyme activity	inhibitor	radiometric	1 µM	remaining activity	110%
NS(=O)(=O)c1cc(NC(=O)Cc2ccccc2)ccc1Oc1cccc(Cl)c1	cell-free assay	–	competition with immobilised ligand	1 µM	remaining binding	96%
Nc1nc(Nc2ccccc2)sc1C(=O)c1c(F)cccc1F	enzyme activity	inhibitor	–	10 µM	remaining activity	111%
CC(C)(O)[C@H]1CC[C@H](Nc2ccc3ncc(-c4cccc(C(F)(F)F)c4)n3n2)CC1	enzyme activity	inhibitor	–	1 µM	remaining activity	61%
O=C(O)c1cc(-c2ccc(C3CCNCC3)cc2)c2ccc(-c3ccc(C(F)(F)F)cc3)cc2c1	cell-free assay	–	competition with immobilised ligand	1 µM	remaining binding	100%
FC(F)c1nc2ccccc2n1-c1nc(N2CCOCC2)nc(N2CCOCC2)n1	enzyme activity	inhibitor	–	10 µM	remaining activity	54%
CCCOc1ccc(OC)c(F)c1C(=O)c1ccc(C(=O)N[C@@H]2CNC[C@H]2NC(=O)c2ccc3[nH]ncc3c2)cc1	enzyme activity	inhibitor	–	10 µM	remaining activity	108%
